Columns and labels:
[1] = target: T1, Acetylcholinesterase (Homo sapiens, UniProt P22303); assay: Inhibition of recombinant human erythrocyte AChE using acetyl-or butyrylthiocholine iodide as substrate at 1 x 10^-6M preincubated for 5 mins followed by substrate addition and measured every min for 10 mins by Ellman's method relative to control; conditions: dose 1.0 10^-6M, time 15.0 min
Outline: (§1)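 AChE from human erythrocytes (0.05 U final) or recombinant AChE (0.025 U final), diluted in 20 mM HEPES pH 8 with 0.1 % Triton X-100, in an Ellman assay. DTNB is 0.3 mM in phosphate buffer pH 7.4 and compound is in DMSO. Enzyme and compound are preincubated 5 min at 25 °C. Reaction starts with 1 mM acetylthiocholine iodide solution.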

[2] = target: T2, 5-hydroxytryptamine receptor 4 (Homo sapiens, UniProt Q13639); assay: Inhibition of human recombinant 5HT4 receptor at 1 x 10^-6M incubated for 60 mins relative to control; conditions: dose 1.0 10^-6M
Outline: (§2)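 Membranes (2.5 μg protein) from a stable recombinant line expressing h5-HT4(b) receptor. Incubated in duplicate at 25 °C for 60 min with 0.2 nM [3H]-GR113808 in 25 mM Tris pH 7.4, with drug at 10^-6 or 10^-8 M. GF/C filtration; non-specific binding defined with 30 μM serotonin. Ki from five-point inhibition curves, ± SD.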

[3] = target: T2, 5-hydroxytryptamine receptor 4; assay: Inhibition of human recombinant 5HT4 receptor at 1 x 10^-8M incubated for 60 mins relative to control; conditions: dose 1.0 10^-8M; outline: as §2
[4] = target: T2, 5-hydroxytryptamine receptor 4; assay: Partial agonist activity at human recombinant 5HT4 receptor at 1 x 10^-6M incubated for 60 mins relative to control; assay type: functional; conditions: filed as partial agonist, dose 1.0 10^-6M
[5] = target: T2, 5-hydroxytryptamine receptor 4; assay: Partial agonist activity at human recombinant 5HT4 receptor at 1 x 10^-8M incubated for 60 mins relative to control; assay type: functional; conditions: filed as partial agonist, dose 1.0 10^-8M
[6] = target: Cholinesterase (Equus caballus) (UniProt P81908); assay: Inhibition of equine serum BuChE using Acetyl and butyrylthiocholine iodide as substrate at 1 x 10^-5M preincubated for 5 mins followed by substrate addition and measured every min for 10 mins by Ellman's method relative to control; conditions: dose 1.0 10^-5M, time 15.0 min
[7] = target: Acetylcholinesterase (Electrophorus electricus) (UniProt O42275); assay: Displacement of propidium iodide from electric eel AChE 1 x 10^-5M relative to control; conditions: dose 1.0 10^-5M
[8] = target: T2, 5-hydroxytryptamine receptor 4; assay: Partial agonist activity at human recombinant 5HT4 receptor expressed in […] cells assessed as cAMP accumulation by measuring maximum efficacy in presence of serotonin by HTRF analysis relative to control; assay type: functional, cell-based; conditions: filed as partial agonist
Outline: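 COS-7 cells grown in DMEM with 10 % dialyzed FCS and transiently transfected with HA-tagged h5-HT4R, then plated at 16,000 cells/well. At 24 h, cells were exposed for 10 min at 37 °C to 5-HT4 ligands in HEPES-buffered saline containing 0.1 % BSA and 0.1 mM RO-20-1724. Cells were lysed with 0.1 % Triton X-100 and cAMP measured by HTRF.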

[9] = target: T2, 5-hydroxytryptamine receptor 4; assay: (§3) Partial agonist activity at human recombinant 5HT4 receptor transiently transfected in […] cells using p-nitrophenyl phosphate disodium hexahydrate as substrate assessed as induction of sAPPalpha release incubated for 30 mins by microplate reader analysis; assay type: functional, cell-based; conditions: filed as partial agonist
Outline: (§4)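 COS-7 cells co-transfected with FLG-tagged h5-HT4 receptor and SEAP-tagged mouse APP695, seeded at 300,000 cells/well. At 24 h, cells were exposed to drug for 30 min. Supernatants were collected and secreted SEAP activity read colorimetrically with p-nitrophenyl phosphate as substrate.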

[10] = target: T2, 5-hydroxytryptamine receptor 4; assay: as §3, with “release by measuring maximum efficacy” for “release”, “analysis relative to control” for “analysis”; assay type: functional, cell-based; outline: as §4
[11] = target: T1, Acetylcholinesterase; assay: Inhibition of recombinant human erythrocyte AChE using acetyl-or butyrylthiocholine iodide as substrate preincubated for 5 mins followed by substrate addition and measured every min for 10 mins by Ellman's method
[12] = target: T1, Acetylcholinesterase; assay: Inhibition of recombinant human erythrocyte AChE using acetyl-or butyrylthiocholine iodide as substrate at 1 x 10^-5M preincubated for 5 mins followed by substrate addition and measured every min for 10 mins by Ellman's method relative to control; conditions: dose 1.0 10^-5M, time 15.0 min; outline: as §1
[13] = target: T2, 5-hydroxytryptamine receptor 4; assay: Binding affinity to human recombinant 5HT4 receptor assessed as inhibition constant incubated for 60 mins

T2 sequence (Q13639 whole entry): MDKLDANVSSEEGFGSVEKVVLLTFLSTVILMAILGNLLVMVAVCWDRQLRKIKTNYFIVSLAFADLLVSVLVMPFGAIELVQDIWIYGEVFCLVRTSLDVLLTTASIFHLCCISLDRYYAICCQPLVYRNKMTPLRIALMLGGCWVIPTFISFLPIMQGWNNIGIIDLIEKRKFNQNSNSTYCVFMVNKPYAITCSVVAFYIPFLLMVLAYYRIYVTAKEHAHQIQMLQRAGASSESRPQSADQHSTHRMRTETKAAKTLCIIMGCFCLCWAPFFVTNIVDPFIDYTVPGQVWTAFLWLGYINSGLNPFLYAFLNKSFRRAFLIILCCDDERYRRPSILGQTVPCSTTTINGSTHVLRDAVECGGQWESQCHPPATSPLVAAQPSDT
T1 sequence (P22303 whole entry): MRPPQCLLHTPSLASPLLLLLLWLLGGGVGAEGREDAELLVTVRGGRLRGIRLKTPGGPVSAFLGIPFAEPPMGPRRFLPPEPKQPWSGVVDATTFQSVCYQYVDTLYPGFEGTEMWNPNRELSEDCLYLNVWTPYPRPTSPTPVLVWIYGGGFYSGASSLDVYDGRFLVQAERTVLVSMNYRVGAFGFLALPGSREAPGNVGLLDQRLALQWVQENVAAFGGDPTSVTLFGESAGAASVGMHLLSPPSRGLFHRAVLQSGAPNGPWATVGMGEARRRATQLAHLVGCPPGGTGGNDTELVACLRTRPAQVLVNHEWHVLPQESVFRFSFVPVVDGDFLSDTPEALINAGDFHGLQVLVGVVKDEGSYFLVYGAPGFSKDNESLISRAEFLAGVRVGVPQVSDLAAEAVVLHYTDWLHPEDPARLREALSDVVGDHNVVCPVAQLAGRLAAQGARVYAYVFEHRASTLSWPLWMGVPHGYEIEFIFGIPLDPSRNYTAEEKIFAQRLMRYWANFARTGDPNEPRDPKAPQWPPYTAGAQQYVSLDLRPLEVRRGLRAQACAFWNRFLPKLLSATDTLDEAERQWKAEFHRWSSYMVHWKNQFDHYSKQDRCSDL
Chain of Acetylcholinesterase (Electrophorus electricus) (O42275 24-633 limits assumed): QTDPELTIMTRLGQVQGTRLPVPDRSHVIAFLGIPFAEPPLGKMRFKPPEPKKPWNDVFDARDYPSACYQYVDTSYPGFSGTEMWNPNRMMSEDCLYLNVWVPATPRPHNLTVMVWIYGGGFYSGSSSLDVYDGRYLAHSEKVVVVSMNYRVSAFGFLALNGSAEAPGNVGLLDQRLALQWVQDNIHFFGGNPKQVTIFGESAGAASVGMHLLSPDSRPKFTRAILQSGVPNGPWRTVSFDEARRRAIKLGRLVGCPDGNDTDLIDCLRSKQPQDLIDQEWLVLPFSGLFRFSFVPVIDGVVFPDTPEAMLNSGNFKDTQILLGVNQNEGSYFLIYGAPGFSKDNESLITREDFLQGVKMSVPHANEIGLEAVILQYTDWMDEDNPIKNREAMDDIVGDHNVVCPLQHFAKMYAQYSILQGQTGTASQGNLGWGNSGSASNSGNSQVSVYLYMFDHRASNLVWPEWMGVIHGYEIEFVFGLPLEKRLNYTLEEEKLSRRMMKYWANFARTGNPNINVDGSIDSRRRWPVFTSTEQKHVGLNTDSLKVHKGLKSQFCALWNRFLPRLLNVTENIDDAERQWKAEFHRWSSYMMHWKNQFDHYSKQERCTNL
Chain of Cholinesterase (Equus caballus) (P81908 whole entry): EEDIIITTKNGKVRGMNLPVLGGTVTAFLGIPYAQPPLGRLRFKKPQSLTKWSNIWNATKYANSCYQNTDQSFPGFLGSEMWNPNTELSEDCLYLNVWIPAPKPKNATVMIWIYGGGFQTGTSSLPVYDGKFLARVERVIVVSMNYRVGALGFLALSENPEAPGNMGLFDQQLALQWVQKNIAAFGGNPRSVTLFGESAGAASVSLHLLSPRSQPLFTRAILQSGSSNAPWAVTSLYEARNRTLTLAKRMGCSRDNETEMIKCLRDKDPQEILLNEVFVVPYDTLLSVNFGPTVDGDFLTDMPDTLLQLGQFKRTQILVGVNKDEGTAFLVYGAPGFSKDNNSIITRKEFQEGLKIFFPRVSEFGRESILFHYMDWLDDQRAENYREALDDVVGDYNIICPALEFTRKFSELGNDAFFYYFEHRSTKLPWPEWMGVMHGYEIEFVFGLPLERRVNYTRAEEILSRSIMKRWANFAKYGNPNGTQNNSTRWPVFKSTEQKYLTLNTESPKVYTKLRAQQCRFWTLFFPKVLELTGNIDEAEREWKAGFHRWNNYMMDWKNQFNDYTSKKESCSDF

Row | SMILES | inhibition [1] [%] | inhibition [2] [%] | inhibition [3] [%] | IC50 [11] [µM] | further results
1 | COc1cc(N)c(F)cc1C(=O)CCC1CCN(CC2CCCCC2)CC1 | 96 | 102 | 68 | – | Activity [4]: 100%; Activity [5]: 66%; inhibition [6]: 65%; inhibition [7]: 22%; Emax [8]: 67.3%; Activity [9]: Dose-dependent-effect; EC50 [9]: 0.023 µM; Emax [10]: 19.7%
2 | COc1c(C(=O)CCC2CCN(CC3CCCCC3)CC2)cc(F)c(N)c1Br | 85 | 80 | 8 | 0.309 | –
3 | COc1cc(N)c(Br)cc1C(=O)CCC1CCN(CC2CCCCC2)CC1 | – | 105 | 61 | – | inhibition [12]: 98%
4 | COc1cc(N)c(Cl)cc1C(=O)CCC1CCN(CC2CCCCC2)CC1 | – | – | – | – | inhibition ([1]; tested as the 2H-labelled form): 92%; inhibition ([2]; tested as the 2H-labelled form): 98%; inhibition ([3]; tested as the 2H-labelled form): 29%
5 | Nc1cc(O)c(C(=O)CCC2CCN(CC3CCCCC3)CC2)cc1Cl | 93 | 96 | 3 | – | –
6 | COc1cc(O)c(Cl)cc1C(=O)CCC1CCN(CC2CCCCC2)CC1 | 78 | 76 | 2 | – | –
7 | CC(=O)Nc1cc(O)c(C(=O)CCC2CCN(CC3CCCCC3)CC2)cc1Cl | 94 | 47 | 8 | 0.0573 | –
8 | COc1cc(NC(C)=O)c(Cl)cc1C(=O)CCC1CCN(CC2CCCCC2)CC1 | 98 | 94 | 1 | – | Ki [13]: 0.27 µM
9 | Nc1ccc(C(=O)CCC2CCN(CC3CCCCC3)CC2)cc1Cl | 96 | 97 | 10 | 0.0497 | –
10 | Nc1ccc(C(=O)CCC2CCN(CC3CCCCC3)CC2)cc1 | 78 | 80 | 4 | 0.317 | –
11 | CCOc1cc(N)c(I)cc1C(=O)CCC1CCN(CC2CCCCC2)CC1 | 51 | 103 | 65 | – | Ki [13]: 0.086 µM

— ChEMBL document CHEMBL6092210, “Synthesis, in vitro and in vivo biological evaluation of novel dual compounds targeting both acetylcholinesterase and serotonergic 5-HT4 receptors with potential interest in the treatment of Alzheimer's disease” (Eur J Med Chem, 2024)
